Source: PubChem
PHOSPHO1 block = PubChem AID 1565; Phosphoethanolamine/phosphocholine phosphatase (Homo sapiens), Q8TCT1; recombinant PHOSPHO1, absorbance phosphatase assay; inhibition, % at 13.3 µM; 290,000 compounds, 1.1% hits; in the data active = inhibition above about 60%
Target sequence (Q8TCT1 whole entry, looked up): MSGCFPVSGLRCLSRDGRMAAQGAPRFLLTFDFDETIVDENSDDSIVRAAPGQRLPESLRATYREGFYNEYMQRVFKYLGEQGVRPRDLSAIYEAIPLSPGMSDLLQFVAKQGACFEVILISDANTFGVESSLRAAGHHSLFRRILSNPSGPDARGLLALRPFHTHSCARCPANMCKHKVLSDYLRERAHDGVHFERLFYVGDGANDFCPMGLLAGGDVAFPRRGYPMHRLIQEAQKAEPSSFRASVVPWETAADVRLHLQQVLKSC
ALR inh = inhibitors of human ALR sulfhydryl oxidase, primary screen, biochemical, H2O2 detection, HRP-luminol luminescence, single point; purified ALR, DTT oxidation; inhibition, % (no concentration beside the values); 290,000 compounds, 3.8% hits; AID 485317, 2010;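 active = mean replicate inhibition above about 79%, with every replicate also reaching it, limit read from the data; inconclusive = only one of the two criteria met; inactive = mean below limit and not every replicate reaching it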
Target sequence (P55789 whole entry, looked up): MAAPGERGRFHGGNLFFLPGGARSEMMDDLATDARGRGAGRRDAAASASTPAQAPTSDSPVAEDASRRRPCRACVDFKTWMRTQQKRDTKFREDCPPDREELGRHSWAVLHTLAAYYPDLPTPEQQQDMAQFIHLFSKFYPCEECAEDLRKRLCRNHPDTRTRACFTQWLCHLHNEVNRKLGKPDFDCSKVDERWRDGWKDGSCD
HSF1 inhib = HSF1 inhibitors in luciferase reporter cells, primary screen, cell-based, NIH3T3, luminescence; activity change, negative = inhibition, % at 7.5 µM (by protocol); 300,000 compounds, 0.77% hits; NIH3T3-HGL HSE-luciferase, MG132-induced, luminescence 8 h; active compounds read low;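 active = more than half of replicate wells show activity change below -50%, luminescence cut by over half; inconclusive = some wells, but at most half, below -50%; inactive = no replicate well below -50%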;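 also: luciferase reports HSF-1 transcriptional activity via heat shock element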
HSF-1 act = HSF-1 activators, primary screen, NIH3T3-HGL cells, MG132 stress, luminescence, single point; activation, % at 9 µM; NIH3T3-HGL HSF-1 luciferase reporter, 8 h; 100% = twice DMSO control signal; 300,000 compounds, 1.7% hits; AID 504408, 2011;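 active = mean replicate activation of at least 50% with a set share of replicates each reaching 50%; inconclusive = only one of those two conditions met; inactive = mean below 50% and too few replicates reaching it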
AI-2 QS mod = Vibrio harveyi AI-2 quorum sensing modulators, primary screen, JMH597 strain, luminescence/OD600 ratio; Vibrio harveyi JMH597 AI-2 luminescence/OD600 ratio, 9 h; active compounds read low; strain lacks LuxN and CqsS sensors; 0 = neutral-control median; activity change, % at 7.5 µM; 300,000 compounds, 0.4% hits; in the data active = activity change below about -75%, passing the limit was not always enough; inconclusive = no clear call, values can overlap the other calls;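 also: luminescence divided by OD600 gain over 9 h not by final OD600 alone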
core dimer inh = inhibitors of HCV core protein dimerization, primary screen, biochemical, TR-FRET, high-throughput; TR-FRET GST/Flag-core106 dimerization, 1536-well; inhibition, % at 5 µM; 300,000 compounds, 0.33% hits;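 active = inhibition above the mean of all tested compounds plus 3 SD, set per screening campaign, cut at about 45% in these data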
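Assay system: tagged HCV core106 pair (GST and Flag); medium: KF-containing HEPES buffer, pH 7.45, DTT, CHAPS, BSA; also added: Eu donor and XL665 acceptor anti-tag antibodies; dosing: 5 µM single dose; timing: compound-protein-antibody incubation 4 h at 22.5 °C; signal: TR-FRET 671 and 617 nm emission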
Large screens that a line does not name were inactive. Sampled rows, rich in hits. Any-hit rate of the full collection: about 6.8%.

Cc1ccc(C2CC(=O)N3CN(Cc4ccco4)CSC3=C2C#N)cc1 (stereo unspecified)	PHOSPHO1 block 76
CCOc1ccc(/C=N/NC(=O)C(O)c2ccccc2)c(O)c1 (stereo unspecified)	HSF1 inhib -82
COc1ccccc1CNC(=O)CCNC(=O)C1CCN(S(=O)(=O)c2ccccc2)CC1	none
O=C1/C(=C\c2ccccn2)SC(=S)N1Nc1ncc(C(F)(F)F)cc1Cl	none
COc1ccccc1NC(=O)C/C(C)=N/NC(=O)c1ccccn1	none (no result: ALR inh)
CC1=CC(C)(C)N(C(=O)c2ccc(F)cc2)c2cc3c(cc21)OCO3	ALR inh 98
Oc1ccc2ccccc2c1CN1CCN(c2ccccc2F)CC1	HSF-1 act 84 (no result: ALR inh, core dimer inh)
Cc1cc(N/N=C/c2cccc(Cl)c2)nc(-n2nc(C)cc2C)n1	none
COCCNC(=O)CSCc1nc(-c2ccc(SC)cc2)oc1C	ALR inh 100
COCc1cc(CN2CCN(CCCc3ccccc3)C(CCO)C2)ccc1OC (stereo unspecified)	none
O=C(CCn1cccc1)Nc1ccc(OC(F)(F)F)cc1	none
C=CCSc1nc(O)c(C2OC(=O)c3c2ccc(OC)c3OC)c(=O)n1-c1ccccc1 (stereo unspecified)	ALR inh 97
COc1ccc(N2CCN(S(=O)(=O)c3c(C)noc3/C=C/N(C)C)CC2)cc1	none
CC(=O)Nc1cccc(Oc2ccc(-c3noc(C)n3)cc2)c1	none
O=[N+]([O-])c1ccccc1/C=N/n1c(-c2ccccc2)n[nH]c1=S	none (no result: AI-2 QS mod)
Cn1cnnc1SCC(=O)c1ccc(O)c(O)c1	ALR inh 99.1
COc1ccc(Oc2cccc(Cl)c2CNC(=O)CCC(=O)O)cc1	none
Cc1ccc(NC(=O)Nc2ccccc2)nc1	HSF-1 act 54 (no result: PHOSPHO1 block)
O=C(Nc1nnc(-c2ccc(F)cc2)o1)c1ccc(S(=O)(=O)N2CCOCC2)cc1	none
CCOC(=O)C1=C(C)NC(=O)C1CC(=O)Nc1ccccc1 (stereo unspecified)	ALR inh 96
CCOC(=O)C(=CNc1ccc(C#N)cc1)C(=O)OCC	HSF-1 act 59.8
O=C(CSc1nccn1Cc1ccco1)Nc1cccc(F)c1	HSF1 inhib -74.1
COc1ccc(Cc2nc3ccc(C(=O)N(C)CCc4cnn(C)c4)cc3o2)cc1OC	none (no result: PHOSPHO1 block, ALR inh, core dimer inh)
Cc1ccc(-n2c(C)n[nH]c2=S)cc1	ALR inh 95
CC(C)CNc1nc(NC(C)(C)C)nc(Oc2ccc(=O)[nH]n2)n1	none
CC(=O)c1c(C)[nH]c(C(=O)NCCc2c[nH]c3ccccc23)c1C	none
O=C(Nc1nc(=S)ss1)c1ccc(Cl)cc1Cl	none
CCOC(=O)C1CC(c2ccccc2)=NNC1=O (stereo unspecified)	none
O=C(c1cccnc1)N1CCCC(Nc2ccc(F)cc2)C1 (stereo unspecified)	none
Cc1[nH]c2ccccc2c1CCNC(=O)CCC(=O)c1ccccc1	ALR inh 95
O=C(N/N=C/C=C/c1ccco1)c1ccccc1Cl	HSF-1 act 69 (no result: ALR inh)
Cc1cccc(NC(=O)CSc2nnc(NC(=O)c3ccco3)s2)c1	none (no result: HSF1 inhib, HSF-1 act)
Cc1ccc(N=N/C(=C\O)C(=O)c2ccc(Cl)cc2)cc1	HSF1 inhib -64
Cn1c(-c2cc3ccc(OC(=O)C(C)(C)C)cc3oc2=O)nc2ccccc21	HSF-1 act 58
O=C(c1ccco1)N1N=C(c2ccc(Br)cc2)CC1(O)C(F)(F)F (stereo unspecified)	none
Cc1ccc(NC(=O)CSc2nc(N)cc(=O)[nH]2)cc1S(=O)(=O)N1CCCCCC1	ALR inh 99 (no result: PHOSPHO1 block, HSF1 inhib, HSF-1 act, AI-2 QS mod, core dimer inh)
O=C(/C=C/Nc1ccc(F)cc1F)c1cccs1	HSF-1 act 77.0
CN1CCN(c2ccc(C(=O)NC3CCCCC3)cc2[N+](=O)[O-])CC1	none
Oc1ccc(-c2[nH]ncc2-c2cnn(-c3ccccc3)c2)c(O)c1	ALR inh 97.7
N#Cc1c(SCC(=O)Nc2ccc(Cl)cc2Cl)sc2c(O)cc(=O)[nH]c12	ALR inh 99
Nc1cccc(-n2cccc2)c1	none
Cc1cccc(OCC(=O)Nc2cc(NC(=O)COc3cccc(C)c3)cc(C(=O)O)c2)c1	none
COc1cc(/C=N/N2CCOCC2)ccc1OCc1ccccc1	none
Cc1n[nH]c(C)c1NC(=O)CSc1nnnn1-c1cccc(F)c1	none (no result: PHOSPHO1 block, HSF1 inhib, HSF-1 act, AI-2 QS mod, core dimer inh)
O=C(N/C(=C/c1ccc(Br)cc1)C(=O)N1CCCC1=O)c1ccco1	none
Cc1cccc(-n2c(-c3ccncc3)n[nH]c2=S)c1	ALR inh 91
CC(CCC(=O)O)C1CC[C@H]2C3CCC4CC(=O)CCC4(C)[C@H]3CC(=O)C12C (stereo partly specified)	HSF-1 act 58
FC(F)(F)c1cccc(-n2cccc2/C=N/n2cnnc2)c1	PHOSPHO1 block 94.1 (no result: ALR inh)
O=C(Nc1ccc(OC(F)F)c(Cl)c1)c1ccccn1	HSF-1 act 70.3
COc1cc(NC(=O)C2CCN(S(=O)(=O)c3ccc(Cl)cc3)CC2)ccc1-n1cnnn1	none
Cc1ccc(/C=C(/NC(=O)c2ccccc2)C(=O)NC(Cc2c[nH]c3ccccc23)C(=O)O)cc1 (stereo unspecified)	none
Cc1cc(/C=C(\C#N)C(=O)Nc2ccccc2F)c(C)[nH]1	HSF-1 act 60
c1ccc(OCc2nc3ccccc3[nH]2)cc1	none
COc1ccc2nc(SCC(=O)Nc3ccc4c(c3)OCCO4)[nH]c2c1	HSF1 inhib -53
CN(C(=O)CSc1nc2ccccc2s1)c1c(N)n(Cc2ccccc2)c(=O)[nH]c1=O	ALR inh 99
Cc1occc1C(=O)NNC(=S)Nc1cccc([N+](=O)[O-])c1	PHOSPHO1 block 88, ALR inh 98
CNC(=O)c1ccsc1NC(=O)c1ccccc1	none
CCOC(=O)c1nnn(-c2nn3nnnc3c3ccccc23)c1C	ALR inh 98
COc1ccccc1NC(=O)c1ccc[n+]([O-])c1	none (no result: ALR inh)
COC(=O)C1=NN(C(=O)c2ccccc2)C(C)(O)C1 (stereo unspecified)	none
CCOC(=O)C1=C(CSc2nc(-c3ccccc3)ccc2C#N)OC(N)=C(C#N)C1c1cccnc1 (stereo unspecified)	PHOSPHO1 block 80
CSCCC1NC(=O)N(CC(=O)Nc2c(C(C)C)cccc2C(C)C)C1=O (stereo unspecified)	none (no result: ALR inh)
CC(=O)c1cccc(NC(=O)Nc2cc3sccc3n2C)c1	core dimer inh 51 (no result: ALR inh)
Cc1ccc(NC(=O)C(NCc2ccccn2)c2ccccc2)cc1 (stereo unspecified)	none
N#Cc1c(-c2cccnc2)c2c([nH]c1=S)CCCC2	PHOSPHO1 block 74
Cc1ccc(S(=O)(=O)Nc2ccc(Oc3cccnc3)nc2)cc1	none
COc1ccc(Nc2c(-c3ccc(C)cc3)nc3cnccn23)cc1	ALR inh 98.8
COCCn1c(C)cc(C(=O)CSc2nnnn2C2CCCC2)c1C	none (no result: PHOSPHO1 block, HSF1 inhib, HSF-1 act, AI-2 QS mod, core dimer inh)
O=C(Nc1nnc(COc2ccc(Cl)cc2)s1)c1cccs1	PHOSPHO1 block 80
